Screening data from PubChem.
This is a sample that favours compounds with a hit; in the whole collection about 6.7% have one here.
T cruzi inh: T. cruzi replication inhibition; T. cruzi beta-gal in NIH3T3, luminescence, 90 h; inhibition, % (no concentration beside the values); hit rate 1.4% among 300,000;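 active = mean inhibition across valid replicates above about 55%, limit read from the data; inconclusive = mean below that limit but half or more replicates reach it; inactive = mean below it, under half of replicates reach it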;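 note: signal also drops with host cell toxicity which is not excluded here; higher percent means less beta-gal luminescence so fewer parasites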
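Assay system: NIH/3T3 fibroblasts plus reporter T. cruzi. Amount: NIH/3T3 cells, 5,000 per well. Buffer or medium: DMEM, 2% fetal bovine serum. Doses: compound pinned at 50 nL/well, DMSO. Schedule: ≥90 h infection period, 3 h prior cell attachment. Signal: luminescent β-galactosidase signal after 60 min lysis. Read-out: parasite load inhibition, %.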
Beta cell apopt: beta cell apoptosis inhibition. INS-1E cytokine-induced death, ATP luminescence, 48 h; percent of positive-control rescue, neutral wells zero. protection from apoptosis, % (concentration not given with the values). hit rate 0.8% among 300,000. AID 435005;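 active = Every replicate reaches about 75%, or at least half do and their mean reaches it too, limit read from the data; inconclusive = At least half of replicates reach the limit but their mean does not; inactive = Under half of replicates reach the limit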;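 note: higher means more ATP so stronger rescue from cytokine killing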
PREPL inhibitor: inhibitors of human prolyl oligopeptidase-like enzyme PREPL; AID 2751; inhibition, % at 5.96 µM; hit rate 0.68% among 320,000; recombinant PREPL, fluorescence polarization activity-based probe; Q4J6C6; in the data active = inhibition above about 43%
Target sequence (Q4J6C6 whole entry, looked up): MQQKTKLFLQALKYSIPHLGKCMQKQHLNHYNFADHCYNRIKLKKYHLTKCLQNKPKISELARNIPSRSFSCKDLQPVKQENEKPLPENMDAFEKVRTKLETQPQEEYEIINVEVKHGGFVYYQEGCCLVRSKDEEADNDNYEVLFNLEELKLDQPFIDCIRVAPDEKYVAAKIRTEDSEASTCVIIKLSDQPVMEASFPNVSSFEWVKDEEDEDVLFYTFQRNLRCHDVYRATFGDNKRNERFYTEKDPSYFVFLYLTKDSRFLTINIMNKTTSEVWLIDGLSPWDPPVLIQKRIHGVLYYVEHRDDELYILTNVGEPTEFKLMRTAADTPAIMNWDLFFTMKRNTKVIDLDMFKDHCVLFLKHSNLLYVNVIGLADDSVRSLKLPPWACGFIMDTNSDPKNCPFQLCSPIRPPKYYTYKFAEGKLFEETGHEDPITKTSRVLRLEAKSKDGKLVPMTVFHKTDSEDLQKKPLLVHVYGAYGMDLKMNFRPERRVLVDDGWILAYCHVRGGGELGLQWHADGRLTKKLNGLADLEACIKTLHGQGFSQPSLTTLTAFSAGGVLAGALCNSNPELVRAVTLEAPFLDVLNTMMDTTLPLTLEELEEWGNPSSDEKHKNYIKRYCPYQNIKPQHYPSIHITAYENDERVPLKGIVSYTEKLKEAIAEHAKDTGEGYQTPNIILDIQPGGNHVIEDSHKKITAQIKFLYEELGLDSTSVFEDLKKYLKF
CHOP inh: inhibitors of CHOP induction in ER stress response; CHO-K1 CHOP-promoter luciferase, tunicamycin-induced, 15-18 h; inhibition, % at 10 µM; hit rate 3.8% among 220,000;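 active = compounds that reduced the stress-induced luciferase reporter signal by more than about 70% of percent inhibition, limit read from the data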
NR3A LBD binder: modulates the human NR3A ligand-binding domain | hit rate 2.5% among 340,000 | NR3A LBD differential scanning fluorimetry, Tm shift; 0% = protein alone, 100% = glycine-bound protein | Tm shift relative to glycine control, % at 25 µM;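 active = melting temperature shift of at least 10% of the positive control shift, at one fixed dose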
CSC inhib: blocks cancer stem cells; inhibition, % at 7.5 µM; AID 2717; cancer stem cell-like cells viability, luminescence; hit rate 1.1% among 300,000; in the data active = inhibition above about 75%; inconclusive = no clear call, values can overlap the other calls; tested in HMLE shEcad cells
CHOP confirm: confirmation of CHOP induction inhibitors; CHO-CHOP promoter luciferase reporter, tunicamycin-induced, luminescence; shares compounds with CHOP inh; inhibition, % at 10 µM; AID 504437; hit rate 45% among 2,100;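 active = mean of three repeat readings of reporter signal inhibition above a set limit, cut at about 70% in these data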
A number is an active result; n = inactive; u = inconclusive; x = no result given.

SMILES	T cruzi inh	Beta cell apopt	PREPL inhibitor	CHOP inh	NR3A LBD binder	CSC inhib	CHOP confirm
Cc1cc(N/N=C/c2ccccc2)nc(NCc2ccccc2)n1	n	n	n	n	n	n	x
Cc1ccnc(NC(=O)c2sc3ccccc3c2Cl)c1	n	n	n	99	n	n	n
CCOC(=O)c1c(NC(C)=O)sc2c(OCC(O)CNC(C)(C)C)c(Br)ccc12 (centres undefined)	n	n	n	105.3	n	n	n
N#CC1=C(N)N2C(=C(C#N)C1c1ccc(Br)cc1)Nc1ccccc12 (centres undefined)	n	109.0	n	105.5	22.6	114.1	94.4
COc1ccc(/C=C2\SC(=N)N(c3ccc(F)cc3)C2=O)cc1OC	n	n	n	102	n	n	n
O=C(Cn1cnc2c(cnn2-c2ccccc2)c1=O)N1CCOCC1	x	n	n	n	n	n	x
COc1ccc(Br)cc1CN(C)CC(O)COc1ccc(Br)cc1 (centres undefined)	n	n	n	x	n	x	x
Cc1ccc(NC(=S)NC(=O)c2ccc(F)cc2)cc1S(=O)(=O)Nc1ccccc1Cl	n	n	n	n	n	78.8	x
COc1ccc2c(c1)c1ncn(CCN3CCCC3)c(=O)c1n2C	n	n	n	101.2	n	n	n
N#CC1=C(N)N2C(=C(C#N)C1c1cccc(Br)c1)Nc1ccccc12 (centres undefined)	n	99.7	n	101.3	23.9	n	105.1
COc1nc(NCCO)nc(Nc2ccccc2F)n1	n	x	n	n	n	n	x
CC(C)(NO)/C(=N/O)c1ccc(Br)cc1	n	x	n	108	n	n	n
CN1CCN(C(=O)C2=C[C@H](c3ccc(Br)cc3)C[C@H](OCCCCO)O2)CC1	n	n	n	n	n	n	x
Cc1c(C(C)NC(=O)c2cc(COc3cccc4cnccc34)on2)cnn1C (centres undefined)	n	n	n	x	n	n	x
Cc1cccc(NC(=O)CSc2nnc(-c3cc(C)[nH]n3)n2N)c1	n	n	n	x	n	n	x
CCOC(=O)Cc1csc(NC(=O)c2cccc(OC)c2)n1	n	n	n	n	n	n	x
Cc1nnc(Sc2cc(NCCO)c([N+](=O)[O-])c3nonc23)s1	n	x	x	98.0	n	x	n
CCN(Cc1ccccc1)S(=O)(=O)c1ccc(C(=O)N(CCCN(C)C)c2nc3cc4c(cc3s2)OCO4)cc1	n	n	n	x	n	n	x
Cc1ccc(CSc2nnc(CNc3ccc(F)cc3)o2)cc1	n	x	n	n	n	n	x
CC1=NN(c2ccccc2)C(=O)/C1=C/c1ccc(Cl)cc1	n	n	x	x	n	n	x
CCOc1cc(S(=O)(=O)NCc2cccs2)ccc1Cl	n	n	n	n	n	n	x
COc1ccccc1NC(=O)c1cc2cc(Br)ccc2cc1O	n	u	n	88	32	106	x
O=S1(=O)C=C(Sc2nc3ccccc3s2)c2ccccc21	69	122	n	x	n	141	115
CC(C)c1cccc(C(C)C)c1OCCCCCN1CCOCC1	n	n	n	x	n	n	x
COc1ccc(N(CC(=O)NCCC2=CCCCC2)S(C)(=O)=O)cc1	n	n	n	n	n	n	x
SMILES	T cruzi inh	Beta cell apopt	PREPL inhibitor	CHOP inh	NR3A LBD binder	CSC inhib	CHOP confirm
CC1=NN(c2ccccc2)C(=O)/C1=C\c1cc(C)n(-c2ccccc2)c1C	n	n	n	n	n	n	x
Cn1cc(C(=O)NC2CCCCC2)c(=O)c2cc(S(=O)(=O)N3CCOCC3)ccc21	n	n	n	x	n	n	x
COc1ccc(Cc2nc(-c3ccc(Cl)cc3)no2)cc1	n	n	n	n	n	n	x
Nc1c2nc(-c3ccccc3)[nH]c(=O)c2nc(=O)n1-c1ccccc1	n	n	n	103	n	n	n
CC(CC(=O)N(CCC1=CCCCC1)c1c(N)n(Cc2ccccc2)c(=O)[nH]c1=O)c1ccccc1 (centres undefined)	n	n	n	x	n	n	x
COC(=O)c1cccc(NC(=O)NC23CC4CC(CC(C4)C2)C3)c1	n	n	n	101	n	n	n
O=C(Cn1c(=O)oc2cc(S(=O)(=O)N3CCOCC3)ccc21)N1CCc2ccccc2C1	x	x	n	n	n	n	x
